# Laboratory results as given in ChEMBL document CHEMBL1128432, “Structure-activity relationships for inhibition of type 1 and 2 human 5 alpha-reductase and human adrenal 3 beta-hydroxy-delta 5-steroid dehydrogenase/3-keto-delta 5-steroid isomerase by 6-azaandrost-4-en-3-ones: optimization of the C17 substituent” (J Med Chem, 1995).
# Columns and labels:
# [1] = molecular target: T1, 3-oxo-5-alpha-steroid 4-dehydrogenase 2 (Homo sapiens, UniProt P31213); test: Inhibitory activity measured on human steroid 5-alpha-reductase type 2
# T1 sequence (P31213 whole entry): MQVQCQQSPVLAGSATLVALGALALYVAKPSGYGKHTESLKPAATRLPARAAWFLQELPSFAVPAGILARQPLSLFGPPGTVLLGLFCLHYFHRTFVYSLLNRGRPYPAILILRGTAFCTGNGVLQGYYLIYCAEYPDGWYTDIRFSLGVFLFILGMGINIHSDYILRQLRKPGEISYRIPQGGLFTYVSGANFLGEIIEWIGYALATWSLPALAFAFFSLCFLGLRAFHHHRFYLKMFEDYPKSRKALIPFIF
# [2] = Inhibition of recombinant human adrenal 3-beta-hydroxy-delta-5-steroid dehydrogenase
# [3] = molecular target: T2, 3-oxo-5-alpha-steroid 4-dehydrogenase 1 (Homo sapiens, UniProt P18405); test: Inhibition of recombinant steroid 5-alpha-reductase type I
# T2 sequence (P18405 whole entry): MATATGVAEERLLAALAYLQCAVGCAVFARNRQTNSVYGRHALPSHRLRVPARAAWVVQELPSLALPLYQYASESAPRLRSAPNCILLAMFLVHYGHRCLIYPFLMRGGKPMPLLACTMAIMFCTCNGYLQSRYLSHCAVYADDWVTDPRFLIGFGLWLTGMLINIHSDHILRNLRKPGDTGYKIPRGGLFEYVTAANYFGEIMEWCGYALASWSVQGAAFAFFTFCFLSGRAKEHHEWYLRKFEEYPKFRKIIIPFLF
# [4] = Inhibition of […] rat adrenal 3-beta-hydroxy-delta-5-steroid dehydrogenase
# Summary of the method: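 Rat adrenal microsomes from homogenization and differential centrifugation. Started with 8 nM [3H]DHEA, stopped at 15 min with ethanol, and androstenedione measured by radio-HPLC. Kiapp from nonlinear regression, converted to Ki with Km 21 nM.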
# [5] = molecular target: T3, 3-oxo-5-alpha-steroid 4-dehydrogenase 2 (Rattus norvegicus, UniProt P31214); test: Inhibitory activity was measured on rat Steroid 5-alpha-reductase type 2
# T3 sequence (P31214 whole entry): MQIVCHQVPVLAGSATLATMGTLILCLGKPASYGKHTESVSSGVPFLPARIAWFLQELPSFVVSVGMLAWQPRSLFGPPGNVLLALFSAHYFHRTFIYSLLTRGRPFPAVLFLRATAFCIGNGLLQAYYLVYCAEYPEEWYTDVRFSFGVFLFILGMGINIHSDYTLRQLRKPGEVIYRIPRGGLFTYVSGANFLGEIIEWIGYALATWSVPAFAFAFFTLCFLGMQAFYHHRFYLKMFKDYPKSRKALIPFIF
# Summary of the method: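 Recombinant rat type 2 5α-reductase, assayed by the same procedure as the human type 2 assay, with changes specific to the rat enzymes.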
# [6] = test system: Rattus norvegicus; test: % reduction in prostate weight when compared with T-treated controls was measured in castrated rat at 10 mg/kg/day po administration; format: functional, Prostate gland
# Summary of the method: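 Castrated male rats, 8 per group, given 10 mg/kg/day orally alongside testosterone. The readout is ventral prostate weight reduction versus testosterone-treated controls, expressed relative to finasteride run as an internal standard in each experiment.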
# [7] = molecular target: T4, 3-oxo-5-alpha-steroid 4-dehydrogenase 1 (Rattus norvegicus, UniProt P24008); test: (§1) Inhibition of recombinant Steroid 5-alpha-reductase type I was evaluated as binding affinity of the compound
# T4 sequence (P24008 whole entry): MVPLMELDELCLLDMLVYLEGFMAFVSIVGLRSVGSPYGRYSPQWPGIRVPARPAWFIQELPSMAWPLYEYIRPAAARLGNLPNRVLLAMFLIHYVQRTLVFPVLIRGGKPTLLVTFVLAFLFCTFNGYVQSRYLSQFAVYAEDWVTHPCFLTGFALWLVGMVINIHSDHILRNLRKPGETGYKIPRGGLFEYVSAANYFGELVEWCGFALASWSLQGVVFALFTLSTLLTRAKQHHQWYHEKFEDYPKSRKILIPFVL
# [8] = Bioavailability in dog (Beagle) at t1/2 (dose 5 mg/kg i.v.); format: ADME, organism-based, Canis lupus familiaris; details: in vivo, iv
# Summary of the method: (§2)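 Male beagles dosed intravenously (5 mg/kg for these lines), 2–5 animals. Blood half-life measured in hours after iv dosing; % bioavailability reported alongside.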
# [9] = Plasma half life in beagles after iv administration.; details: beagle, dog
# [10] = molecular target: T4, 3-oxo-5-alpha-steroid 4-dehydrogenase 1; test: Inhibition of recombinant Steroid 5-alpha-reductase type I was evaluated as binding affinity (in vitro)
# [11] = molecular target: T2, 3-oxo-5-alpha-steroid 4-dehydrogenase 1; test: as §1
# [12] = Plasma half life in beagles after iv administration of 5 mg/kg.; format: ADME, organism-based, Canis lupus familiaris; design: dose 5 mg/kg, route intravenous; details: beagle, dog; summary of the method: as §2
# [13] = 4 mg/kg, in the assay text read “dose 4 mg/kg i.v.” for “dose 5 mg/kg i.v.”
Compound,IC50 [1],Ki [2],Ki [3],also measured
C[C@]12CCC(=O)C=C1NCC1C2CC[C@@]2(C)C1CC[C@@H]2C(=O)Nc1cc(C(F)(F)F)cc(C(F)(F)F)c1 (some centres not stated),0.2 nM,58 nM,26 nM,
C[C@]12CC[C@H]3[C@@H](CNC4=C(Cl)C(=O)CC[C@@]43C)[C@@H]1CC[C@@H]2C(=O)Nc1cc(C(F)(F)F)ccc1C(F)(F)F (stereo in doubt; 27),< 0.1 nM,160 nM,0.2 nM,
C[C@]12CC[C@H]3[C@@H](CNC4=C(Cl)C(=O)CC[C@@]43C)[C@@H]1CC[C@@H]2C(=O)Nc1c(C(F)(F)F)cccc1C(F)(F)F (stereo in doubt; 25),,370 nM,0.6 nM,
CC(C)(C)NC(=O)[C@H]1CC[C@H]2[C@@H]3CC[C@H]4NC(=O)C=C[C@]4(C)[C@H]3CC[C@]12C [FINASTERIDE],,11000 nM,,Ki [4]: 150 nM; IC50 [5]: 0.28 nM; Ki [10]: 6.8 nM; half-life [9]: 4.2 h
CC(C)(C)c1ccc(-c2ccc(Cl)cc2)cc1NC(=O)[C@H]1CCC2C3CNC4=CC(=O)CC[C@]4(C)C3CC[C@@]21C (some centres not stated),< 0.1 nM,1200 nM,3.4 nM,
C[C@]12CCC(C(=O)O)=CC1=CCC1C2CC[C@@]2(C)C1CC[C@@H]2C(=O)NC1(c2ccc(Cl)cc2)CCCC1 (some centres not stated),< 0.1 nM,280 nM,,IC50 [11]: 60 nM
C[C@]12C=CC(=O)NC1CCC1C2CC[C@@]2(C)C1CC[C@@H]2C(=O)NC1(c2ccc(Cl)cc2)CCCC1 (some centres not stated),< 0.1 nM,9000 nM,,IC50 [11]: 0.9 nM
CC(C)(C)c1ccc(-c2ccc(C(C)(C)C)c(NC(=O)[C@H]3CCC4C5CNC6=CC(=O)CC[C@]6(C)C5CC[C@@]43C)c2)cc1 (some centres not stated),< 0.1 nM,8900 nM,1.3 nM,
CC(C)(C)c1cc(Br)ccc1NC(=O)[C@H]1CCC2C3CNC4=CC(=O)CC[C@]4(C)C3CC[C@@]21C (some centres not stated),< 0.1 nM,390 nM,5.3 nM,
CC(C)(C)c1ccc(-c2ccc(C(F)(F)F)cc2NC(=O)[C@H]2CCC3C4CNC5=CC(=O)CC[C@]5(C)C4CC[C@@]32C)cc1 (some centres not stated),0.5 nM,19 nM,1100 nM,
CC(C)(C)NC(=O)[C@H]1CC[C@H]2[C@@H]3CC=C4C=C(C(=O)O)CC[C@]4(C)[C@H]3CC[C@]12C [EPRISTERIDE],,160 nM,,IC50 [11]: 1600 nM
C[C@]12CCC(=O)C=C1NCC1C2CC[C@@]2(C)C1CC[C@@H]2C(=O)Nc1ccccc1 (some centres not stated),,10 nM,240 nM,

# Further lines, with some results ahead:
IC50 [1],Ki [2],Ki [3],Compound,also measured
< 0.1 nM,19 nM,0.2 nM,CC1=C2NCC3C(CC[C@@]4(C)C3CC[C@@H]4C(=O)Nc3cc(C(F)(F)F)ccc3C(F)(F)F)[C@@]2(C)CCC1=O (some centres not stated),
< 0.1 nM,820 nM,4.2 nM,CC(C)(C)c1ccc(Br)cc1NC(=O)[C@H]1CCC2C3CNC4=CC(=O)CC[C@]4(C)C3CC[C@@]21C (some centres not stated),
< 0.1 nM,300 nM,4 nM,C[C@]12CCC(=O)C=C1NCC1C2CC[C@@]2(C)C1CC[C@@H]2C(=O)Nc1cc(C(F)(F)F)ccc1C(F)(F)F (some centres not stated),"Ki [4]: 50 nM; Ki [5]: 1.1 nM; Reduction in prostate weight [6]: 130%; Ki [7]: 0.27 nM; bioavailability [8, 13]: 100%; half-life [9]: 31 h"
< 0.1 nM,7.8 nM,8 nM,CC(C)(C)c1cc(NC(=O)[C@H]2CCC3C4CNC5=CC(=O)CC[C@]5(C)C4CC[C@@]32C)cc(C(C)(C)C)c1 (some centres not stated),
< 0.1 nM,1600 nM,8.8 nM,CC(C)(C)c1ccc(C(F)(F)F)cc1NC(=O)[C@H]1CCC2C3CNC4=CC(=O)CC[C@]4(C)C3CC[C@@]21C (some centres not stated),"Ki [4]: 140 nM; Ki [5]: 0.17 nM; Reduction in prostate weight [6]: 100%; Ki [7]: 0.1 nM; bioavailability [8, 13]: 67%; half-life [9]: 8.8 h"
< 0.1 nM,130 nM,6.7 nM,C[C@]12CCC(=O)C=C1NCC1C2CC[C@@]2(C)C1CC[C@@H]2C(=O)NC1(c2ccc(Cl)cc2Cl)CC1 (some centres not stated),
< 0.1 nM,1500 nM,3 nM,CC(C)(C)c1ccc(C2(NC(=O)[C@H]3CCC4C5CNC6=CC(=O)CC[C@]6(C)C5CC[C@@]43C)CCCC2)cc1 (some centres not stated),
< 0.1 nM,760 nM,7.5 nM,CC(C)(C)c1ccc(Cl)cc1NC(=O)[C@H]1CCC2C3CNC4=CC(=O)CC[C@]4(C)C3CC[C@@]21C (some centres not stated),
< 0.1 nM,2200 nM,1.5 nM,CC(C)(C)c1ccc(C2(NC(=O)[C@H]3CCC4C5CNC6=CC(=O)CC[C@]6(C)C5CC[C@@]43C)CCCCC2)cc1 (some centres not stated),
< 0.1 nM,500 nM,5 nM,CC(C)(C)c1ccc(C(C)(C)C)c(NC(=O)[C@H]2CCC3C4CNC5=CC(=O)CC[C@]5(C)C4CC[C@@]32C)c1 (some centres not stated),
0.2 nM,85 nM,27 nM,CC(C)(C)c1ccccc1NC(=O)[C@H]1CCC2C3CNC4=CC(=O)CC[C@]4(C)C3CC[C@@]21C (some centres not stated),
< 0.1 nM,490 nM,0.6 nM,C[C@]12CCC(=O)C(Cl)=C1NCC1C2CC[C@@]2(C)C1CC[C@@H]2C(=O)NC1(c2ccc(Cl)cc2)CCCC1 (some centres not stated),Reduction of prostate weight [6]: 49%; bioavailability ([8]; 5 mg/kg): 74%; half-life [12]: 19 h
< 0.1 nM,1600 nM,6.8 nM,C[C@]12CCC(=O)C=C1NCC1C2CC[C@@]2(C)C1CC[C@@H]2C(=O)NC1(c2ccc(Cl)cc2)CCCC1 (some centres not stated),Ki [4]: 97 nM; Ki [5]: 0.12 nM; Ki [10]: 0.07 nM; Reduction in prostate weight [6]: 130%; bioavailability ([8]; 5 mg/kg): 79%; half-life [9]: 12 h
< 0.1 nM,1500 nM,3.6 nM,CC(C)(C)c1ccc(C2(NC(=O)[C@H]3CCC4C5CNC6=CC(=O)CC[C@]6(C)C5CC[C@@]43C)CCCCCC2)cc1 (some centres not stated),
< 0.1 nM,830 nM,4.6 nM,CC(C)(C)c1ccc(-c2ccccc2)cc1NC(=O)[C@H]1CCC2C3CNC4=CC(=O)CC[C@]4(C)C3CC[C@@]21C (some centres not stated),
< 0.1 nM,1800 nM,3.1 nM,C[C@]12CCC(=O)C=C1NCC1C2CC[C@@]2(C)C1CC[C@@H]2C(=O)NC1(c2ccc(Cl)cc2)CCCCC1 (some centres not stated),
< 0.1 nM,200 nM,0.5 nM,CC1=C2NCC3C(CC[C@@]4(C)C3CC[C@@H]4C(=O)Nc3cc(C(F)(F)F)ccc3C(C)(C)C)[C@@]2(C)CCC1=O (some centres not stated),
